Source: PubChem BioAssay
A selection: hits, their analogues and other compounds. The true share with any hit is near 2.3%.
TRPC4 block: inhibitors of mouse TRPC4 channel | Q9QUQ5 | HEK293 TRPC4beta/mu-opioid, DAMGO-evoked Fluo4 calcium flux; stronger effect = lower value | B-score at 10 µM | hit rate 0.39% among 300,000 | AID 2247;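 active = B-score over 3 SD under the library average, no early fluorescence shift, positive overall ratio signal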
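Assay system: Stable TRPC4beta/mu-opioid receptor HEK293 cells | Reagent: DAMGO in two steps, submaximal then maximal | Compound dosing: Single concentration per test compound | Signal: Fluo4 Ca2+ flux fluorescence | Evaluation: Per-well B score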
TRPC4 act: activators of mouse TRPC4 channel. HEK293 TRPC4beta/mu-opioid, Fluo4 calcium fluorescence; stronger effect = higher value. hit rate 0.49% among 310,000. B-score at 10 µM;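 active = B-score above 5 SD of library B-scores, and initial fluorescence ratio not above library mean plus 5 SD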;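 note: positive B-score marks a calcium rise read as TRPC4 activation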
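Assay system: HEK293 stable line with TRPC4beta plus mu-opioid receptor; schedule: 45 min room-temperature Fluo4 loading, 110 s read; technique: kinetic Fluo4 calcium fluorescence; evaluation: integrated baseline-normalised fluorescence ratio, converted to per-well B score; controls: buffer (low) and maximal DAMGO (high)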
TRPC4 PAM: TRPC4 (mouse) allosteric potentiation | HEK293 TRPC4beta/mu-opioid, DAMGO EC20, Fluo-4 Ca2+ flux; stronger effect = higher value | B-score at 10 µM | hit rate 0.42% among 310,000 | AID 2227;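 active = B-score of calcium response area above 5 SD of library B-scores, with initial fluorescence ratio within 5 SD of library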;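 note: B-score of integrated fluorescence ratio over time as area under calcium response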
TRPC6 inhibitor: blocks the mouse TRPC6 cation channel; Q61143; HEK293-TRPC6, membrane potential dye, ACh-evoked depolarization; stronger effect = lower value; B-score at 10 µM; hit rate 1.1% among 310,000; AID 2553;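 active = B-score under library mean minus 3 SD, initial fluorescence not abnormally high, positive integrated signal ratio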;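 note: B-score derived from integrated fluorescence ratio over the kinetic read; more negative B-score means stronger inhibition of depolarization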
Target sequence (Q61143 whole entry, looked up): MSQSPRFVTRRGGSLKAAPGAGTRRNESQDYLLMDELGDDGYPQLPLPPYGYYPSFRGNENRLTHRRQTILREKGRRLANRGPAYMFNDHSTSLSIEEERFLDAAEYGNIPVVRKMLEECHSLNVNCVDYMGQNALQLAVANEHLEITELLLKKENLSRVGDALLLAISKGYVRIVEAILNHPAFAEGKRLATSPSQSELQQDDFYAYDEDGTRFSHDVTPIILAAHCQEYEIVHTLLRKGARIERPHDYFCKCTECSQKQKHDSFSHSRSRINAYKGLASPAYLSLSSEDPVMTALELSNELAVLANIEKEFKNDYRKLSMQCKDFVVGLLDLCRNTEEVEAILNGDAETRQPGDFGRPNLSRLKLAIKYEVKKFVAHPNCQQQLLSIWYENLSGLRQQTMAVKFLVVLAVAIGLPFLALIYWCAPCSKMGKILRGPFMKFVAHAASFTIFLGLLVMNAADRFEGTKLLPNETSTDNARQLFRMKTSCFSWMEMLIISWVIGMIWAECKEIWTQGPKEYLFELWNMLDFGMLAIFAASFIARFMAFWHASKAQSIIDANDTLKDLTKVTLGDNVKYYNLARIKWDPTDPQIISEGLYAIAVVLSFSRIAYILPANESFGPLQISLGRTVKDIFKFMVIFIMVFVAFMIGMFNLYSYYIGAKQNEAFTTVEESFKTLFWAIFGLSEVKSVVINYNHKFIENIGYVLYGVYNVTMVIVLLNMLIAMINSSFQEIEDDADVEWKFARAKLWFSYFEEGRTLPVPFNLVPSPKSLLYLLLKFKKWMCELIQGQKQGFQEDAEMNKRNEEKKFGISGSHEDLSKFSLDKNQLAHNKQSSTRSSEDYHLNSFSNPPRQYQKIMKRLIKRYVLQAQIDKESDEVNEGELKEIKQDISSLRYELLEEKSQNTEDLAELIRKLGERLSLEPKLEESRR
TRPC6 activator: activators of mouse TRPC6 channel | B-score at 10 µM | hit rate 0.13% among 310,000 | Q61143 | HEK293-TRPC6 membrane potential dye fluorescence; stronger effect = higher value;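 active = B-score of the integrated fluorescence ratio above library mean plus 3 SD, and starting fluorescence ratio within library mean plus 5 SD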;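 note: higher score means more depolarization so channel activation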
TRPC4 sel inh 2: mouse TRPC4 off-target activity of TRPC6 inhibitors, second screen; shares compounds with TRPC6 inhibitor; hit rate 42% among 920; inhibition, % at 10 µM; HEK293 TRPC4/MOR, membrane potential dye fluorescence; channel activated by saturating DAMGO dose;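 active = compounds whose fluorescence signal differed from control wells by over 3 SD, either direction, in both duplicate plates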
TRPC4 spec: mouse TRPC4 off-target activity of TRPC6 inhibitors | activity change, negative = inhibition, % at 10 µM | HEK293 TRPC4/mu-opioid, membrane potential fluorescence | hit rate 61% among 920 | shares compounds with TRPC6 inhibitor;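 active = rise or fall in signal beyond 3 SD of buffer-only wells in both replicate plates, either sign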;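 note: integrated kinetic ratio of fluorescence range over baseline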
HEK293 MPD ctr 2-1: second counter-screen for TRPC6 inhibitors: parental HEK293 cells; shares compounds with TRPC6 inhibitor; parental HEK293 membrane potential dye fluorescence; maximal acetylcholine challenge after compound addition; signal change vs control, % at 10 µM; hit rate 31% among 920; AID 2779;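 active = membrane potential signal moving either way by over 3 SD of the maximum-effect control, in both duplicate plates, meaning non-specific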
HEK293 MPD ctr-1: checks TRPC6 inhibitor effects in parental HEK293 cells. parental HEK293 membrane potential dye fluorescence. hit rate 60% among 920. membrane potential signal change, % at 10 µM. AID 2780. shares compounds with TRPC6 inhibitor;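 active = membrane potential signal shifting up or down by more than 3 SD of buffer-only wells, on both duplicate plates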
HEK293 MPD ctr-2: counter-screen for TRPC6 modulators: effect in parental HEK293 cells | shares compounds with TRPC6 inhibitor | membrane potential dye fluorescence | membrane potential signal change, % at 10 µM | hit rate 51% among 2,400 | AID 488924;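 active = membrane potential signal moves up or down beyond 5 SD from buffer-only wells, on both duplicate plates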
HEK293 MPD ctr 2-2: second counter-screen for TRPC6 modulators: effect in parental HEK293 cells; shares compounds with TRPC6 inhibitor; membrane potential dye fluorescence; after compound, maximal acetylcholine stimulation; inhibition, % at 10 µM; hit rate 14% among 2,400; AID 488926;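 active = membrane potential signal drops by more than 5 SD from the mean control signal, in both duplicate plates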;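 note: plate controls were acetylcholine ECmax control wells for no effect and buffer only wells for full effect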
TRPC4 ctr mod: tests whether TRPC6 modulators also affect mouse TRPC4. hit rate 69% among 2,400. HEK293 TRPC4/mu-opioid, membrane potential fluorescence. shares compounds with TRPC6 inhibitor. percent change from control (negative = decrease, positive = increase), % at 10 µM;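 active = membrane potential signal moved up or down beyond 5 SD of buffer control wells, in both duplicate plates, actives on both sides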;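 note: plate controls were assay buffer wells for no effect and DAMGO maximal-effect wells for full effect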
TRPC4/MOR inh 2: second check of whether TRPC6 modulators also affect mouse TRPC4 | shares compounds with TRPC6 inhibitor | HEK293 TRPC4/mu-opioid, membrane potential dye fluorescence; stimulated with maximal-effect DAMGO | inhibition, % at 10 µM | hit rate 55% among 2,400;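 active = drop in membrane potential signal beyond 5 SD of the control wells in both duplicate plates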;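 note: TRPC4 counter screen for TRPC6 hits run under conditions tuned for TRPC6 not TRPC4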
TRPC6 block conf: confirmation of mouse TRPC6 inhibitors | shares compounds with TRPC6 inhibitor | hit rate 43% among 3,300 | inhibition, % at 10 µM | HEK293-TRPC6, membrane potential dye, ACh-evoked depolarization;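 active = fluorescence ratio falls more than 5 SD below the full-stimulation control mean, in both duplicate runs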;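 note: integrated fluorescence ratio of peak minus minimum over baseline after agonist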
TRPC6 act confirm: mouse TRPC6 activator confirmation; HEK293-TRPC6 membrane potential dye fluorescence, FDSS; activation, % at 10 µM; AID 488961; hit rate 11% among 2,800; shares compounds with TRPC6 inhibitor;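 active = ratio signal rise beyond 5 SD above unstimulated control wells' mean, seen in both duplicate runs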;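 note: plate controls were buffer EC0 wells for no effect and acetylcholine ECmax response for full effect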
An asterisk follows results filed as active; i = inactive; / = no result shown.

SMILES	TRPC4 block	TRPC4 act	TRPC4 PAM	TRPC6 inhibitor	TRPC6 activator	HEK293 MPD ctr-2	HEK293 MPD ctr 2-2	TRPC4 ctr mod	TRPC4/MOR inh 2	TRPC6 block conf	TRPC6 act confirm	others
COc1ccc(N2CCc3c(C)nc4c(OC)cc(OC)cc4c32)c(OC)c1	i	i	i	i	i	/	/	/	/	/	/
Oc1c(/C=N/c2ccccn2)sc2ccccc12	i	i	i	-9.1*	i	170%*	i	30%*	i	i	/
Cc1ccc(SCC(=O)Nc2ccc(N3CCN(C)CC3)c(F)c2)c(C)c1	i	i	i	-7.1*	i	/	/	/	/	i	i	TRPC4 sel inh 2=72%*;TRPC4 spec=-9.4%*;HEK293 MPD ctr 2-1=i;HEK293 MPD ctr-1=i
Cc1ccc(-c2ccc(CCC(=O)O)n2-c2cccc(C(=O)O)c2)cc1	i	i	i	i	i	/	/	/	/	/	/
Cc1cccn2c(=O)c3cc(C(=O)NCC4CCCO4)c(=N)n(C4CCCC4)c3nc12 (stereo not given)	i	i	i	-5.8*	i	-82%*	i	-16%*	32%*	i	i
Cc1ccc(C)c(NC(=S)NCCN(C2CCCCC2)C2CCCC2)c1	i	i	i	-5.2*	i	172%*	i	32%*	48%*	i	/
CCOC(=O)C1=C(N)OC2=C(C(=O)CC(C)(C)C2)C1c1ccc(C)s1 (stereo not given)	i	i	i	i	i	/	/	/	/	/	/
CCN(CC)S(=O)(=O)c1ccc(N2CCCC2)c(NC(=O)Cc2c(F)cccc2Cl)c1	i	i	i	i	i	/	/	/	/	/	/
COc1ccc(CCNC(=O)c2cc3c(=O)n4ccccc4nc3n(CC3CCCO3)c2=N)cc1OC (stereo not given)	i	i	i	-5*	i	106%*	i	12%*	i	46%*	/
c1ccc(N2CCN(c3ccccc3)C2c2cccnc2)cc1	i	i	i	-5.6*	i	i	i	18%*	31%*	i	/
OCCC1CN(Cc2ccc(F)cc2)CCN1CCc1ccccc1 (stereo not given)	i	i	i	i	i	/	/	/	/	/	/
c1coc(CNc2ncnc3sc4c(c23)CCCCC4)c1	i	i	i	i	i	/	/	/	/	/	/
CSc1ccc(CN(C)Cc2cc(=O)oc3c(C)c(C)ccc23)cc1	i	i	i	i	i	/	/	/	/	/	/
CCn1cc(CNC(=O)c2cc(COc3ccc(F)cc3F)on2)cn1	i	i	i	i	i	/	/	/	/	/	/
COc1ccc2c(c1)C(=O)Cc1ccccc1O2	i	i	i	i	i	/	/	/	/	/	/
Cc1cc2nc3ccc(N(C)C)cc3nc2cc1N	i	i	i	-6.4*	i	-82%*	i	-42%*	i	i	i
O=[N+]([O-])c1cccc(/C=N/NC2=NCCCCC2)c1	i	i	i	-5.1*	i	-80%*	i	-15%*	39%*	i	i
CCOc1cc(/C=C(\C#N)C(=O)Nc2cccc(C(=O)O)c2)ccc1OCc1ccccc1Cl	i	i	i	i	i	/	/	/	/	/	/
Cc1cc(C)n(C(=O)c2c([N+](=O)[O-])c(C)nn2C)n1	i	i	i	i	i	/	/	/	/	/	/
COc1ccc(NC(=O)CCNC(=O)c2ccco2)cc1S(=O)(=O)N(C)C	i	i	i	i	i	/	/	/	/	/	/
O=C(Nc1c[nH]c(=O)[nH]c1=O)c1cc([N+](=O)[O-])cc([N+](=O)[O-])c1	i	i	i	i	i	/	/	/	/	/	/
COc1cccc(CNC2CCCCCCC2)c1OC	i	i	i	-7.2*	i	/	/	/	/	62%*	/	TRPC4 sel inh 2=75%*;TRPC4 spec=23%*;HEK293 MPD ctr 2-1=39%*;HEK293 MPD ctr-1=9.3%*
N=c1c(C(=O)NCc2ccco2)cc2c(=O)n3ccccc3nc2n1C1CCCC1	i	i	i	-5.3*	i	-72%*	i	-32%*	37%*	46%*	i
O=C(O)c1ccc[n+](Cc2ccc([N+](=O)[O-])cc2)c1	i	i	i	i	i	/	/	/	/	/	/
O=C(OCC(=O)N1CCN(C(=O)c2ccco2)CC1)c1cccc(S(=O)(=O)N2CCc3ccccc32)c1	i	i	i	i	i	/	/	/	/	/	/
CCOC(=O)COc1cc(-n2c(=S)[nH]c3cc(OC)c(OC)cc3c2=O)c(Cl)cc1Cl	i	i	i	i	i	/	/	/	/	/	/
CCOc1ccc(-n2c(-c3ccccc3)c[n+]3c2CCC3)cc1	i	i	i	-6.3*	i	-58%*	62%*	-13%*	30%*	45%*	i
Cc1nc2cc(NC(=O)N3CC4(C)CC3CC(C)(C)C4)ccc2n1C (stereo not given)	i	i	i	-6.1*	i	i	i	i	i	i	i
C=CCN(CC=C)CCOc1ccc2ccccc2c1	i	i	i	i	i	/	/	/	/	/	/
Cc1nc2nc(SCC(=O)NCCCN3CCCC(C)C3)nn2c(C)c1Cc1ccccc1Cl (stereo not given)	i	i	i	-6.7*	i	i	i	i	i	49%*	/
